# Compounds with a hit are over-represented: about 2.7% of the library has one in this group of screens.
# ARFGAP1 inh: inhibitors of rat ARFGAP1; Arfgap1-stimulated ARF1 GTP hydrolysis, GDP FP detection; inhibition, % at 16.5 µM; AID 651572; Q62848; 360,000 tested, 0.26% active;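 active = inhibition above a per-plate limit, mean inhibition of low control wells plus 3 SD, cut at about 25% in these data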
#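 Material: rat Arfgap1 catalytic domain, aa 1-136; also added: human ARF1(Δ1-17)-GTP substrate; compound dosing: one concentration, 16.5 µM, DMSO 1.26%; incubation: GTP hydrolysis reaction 2 h at 25 °C; measured by: Tracer-displacement fluorescence polarization with EDTA stop, 620/688 nm; evaluation: % inhibition from polarization; repeats: one replicate per compound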
# PAFAH1B2 inh: inhibitors of human PAFAH1B2. recombinant PAFAH1B2, FP-rhodamine activity probe, fluorescence polarization. inhibition, % at 3.39 µM. 340,000 tested, 1.2% active;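 active = inhibition above the mean of all tested compounds plus 3 SD, cut at about 24% in these data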
# Target sequence (P68402 whole entry, looked up): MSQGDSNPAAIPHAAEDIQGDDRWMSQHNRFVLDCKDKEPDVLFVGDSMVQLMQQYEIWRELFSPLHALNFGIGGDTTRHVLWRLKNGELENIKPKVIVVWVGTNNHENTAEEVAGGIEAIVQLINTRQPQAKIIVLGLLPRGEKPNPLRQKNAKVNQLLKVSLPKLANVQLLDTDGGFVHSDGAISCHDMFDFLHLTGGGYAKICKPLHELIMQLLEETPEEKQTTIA
# PAFAH1B3 inh: inhibitors of human PAFAH1B3; recombinant PAFAH1B3, FP-rhodamine probe, fluorescence polarization; 340,000 tested, 0.28% active; Q15102; inhibition, % at 3.39 µM; AID 492972;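 active = inhibition above the screen-wide average of all tested compounds plus 3 SD, cut at about 25% in these data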
# ASAP1 inh: ASAP1 ArfGAP inhibition; Q9ULH1; 360,000 tested, 0.19% active; AID 624377; ASAP1-stimulated ARF1 GTP hydrolysis, GDP FP detection; inhibition, % at 16.5 µM; in the data active = inhibition above about 25%
# Target sequence (Q9ULH1 325-724 limits assumed): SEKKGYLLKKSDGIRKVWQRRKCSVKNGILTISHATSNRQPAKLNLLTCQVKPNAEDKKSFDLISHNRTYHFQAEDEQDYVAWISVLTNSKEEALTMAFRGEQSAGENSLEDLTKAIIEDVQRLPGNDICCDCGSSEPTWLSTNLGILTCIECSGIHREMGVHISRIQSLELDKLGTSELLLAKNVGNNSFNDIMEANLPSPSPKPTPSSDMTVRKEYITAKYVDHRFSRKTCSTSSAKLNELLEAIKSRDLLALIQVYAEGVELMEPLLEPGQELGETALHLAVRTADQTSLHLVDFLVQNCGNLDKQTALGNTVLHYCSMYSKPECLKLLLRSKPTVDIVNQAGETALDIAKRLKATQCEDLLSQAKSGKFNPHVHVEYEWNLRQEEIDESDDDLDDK
# pPAFAH inh: inhibitors of human plasma PAF acetylhydrolase (pPAFAH). recombinant pPAFAH, FP-rhodamine probe fluorescence polarization. inhibition, % at 3.39 µM. 330,000 tested, 1.5% active;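 active = inhibition above the mean inhibition across the screen plus 3 SD, cut at about 25% in these data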;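 also: inhibitors block binding of the rhodamine activity-based probe so polarization drops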
# PAFAH2 inh: PAFAH2 (human) inhibition | inhibition, % at 3.39 µM | Q99487 | AID 492956 | 340,000 tested, 0.99% active | recombinant PAFAH2, FP-rhodamine activity probe, fluorescence polarization;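 active = inhibition above the mean over all tested compounds plus 3 SD, cut at about 30% in these data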;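 also: inhibitors block probe labeling of enzyme so polarization drops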
# Hits are given with their value; - = inactive; . = no result shown.
SMILES,ARFGAP1 inh,PAFAH1B2 inh,PAFAH1B3 inh,ASAP1 inh,pPAFAH inh,PAFAH2 inh
N/C(=N\OC(=O)CCC1CCCCC1)c1cccc([N+](=O)[O-])c1,.,40.5,-,.,-,-
COCCN1Cc2cc3cc(C)ccc3nc2SC1=Nc1ccc(OC)cc1,-,-,-,-,-,-
Cc1cc(NC(=O)CSc2nc3c([nH]c4ccccc43)c(=O)n2-c2ccccc2F)no1,-,-,-,-,-,-
CC1CCC(NC(=O)c2cccc(S(=O)(=O)N3CCN(C)CC3)c2)CC1 (stereo not drawn),-,25.5,-,-,-,-
CCOC(=O)c1sc(NC(=O)CN(CC(C)C)CC(C)C)c(C(=O)OCC)c1C,-,33.0,-,-,-,-
CCN(CC)C(=O)c1ncn2c1C(=O)NC[C@@H]2C,-,.,.,-,.,.
CN(N=C(c1ccccc1)c1ccccc1)c1ccccc1,-,-,-,-,.,-
CC(=O)Nc1ccc(S(=O)(=O)N(C)CC(=O)OCC(=O)NC(C)C23CC4CC(CC(C4)C2)C3)cc1 (stereo not drawn),-,24.7,-,-,-,-
O=C(c1ccccc1)N1CCC(CC2CC(c3cccc(Br)c3)=NO2)(C(=O)NCC2CCCCC2)CC1 (stereo not drawn),.,-,-,.,26,-
Cc1cc(O)c(CN(C)C)c2c1C(=O)/C(=C/c1ccco1)O2,-,-,-,-,-,-
O=C(O)c1cccc(S(=O)(=O)N(Cc2ccccc2)c2ccccc2)c1,-,25.6,-,-,-,-
C[C@@H]1CCCCO[C@H](CN(C)C(=O)C2CCCCC2)[C@@H](C)CN([C@H](C)CO)C(=O)c2cc(NS(=O)(=O)c3cccs3)ccc2O1,-,.,.,-,.,.
O=C(COC(=O)c1ccc(Cl)s1)c1ccc[nH]1,-,-,-,-,-,-
Cc1cc(OC(C)C(=O)NCCc2c[nH]c3ccccc23)c2c(C)cc(=O)oc2c1 (stereo not drawn),-,-,-,-,-,-
CSCCC(NS(=O)(=O)c1ccc(Cl)cc1)C(=O)OCC(=O)NC1CC1 (stereo not drawn),-,-,-,-,-,-
O=C(CSc1ncccn1)NCc1cccs1,-,-,-,-,-,-
CC(NC(=O)c1ccccc1F)C12CC3CC(CC(C3)C1)C2 (stereo not drawn),-,27,-,-,-,-
Cc1nn(-c2ccc(F)cc2)c(Cl)c1/C=C/C(=O)OCC(=O)Nc1ccc(F)cc1F,-,-,-,-,-,-
COC(=O)c1c(NC(=O)COC(=O)CNC(=O)c2cccc(OC(F)F)c2)sc(C)c1C,-,.,.,-,.,.
CCCCCCCCN1C(=O)N(Cc2ccc(OC)cc2)S(=O)(=O)c2ccc(F)cc21,-,.,.,-,.,.
CCOc1ccc(OCCC(=O)OCC(=O)NCc2ccccc2)cc1,-,-,-,-,32,-
CCOC(=O)c1c(NC(=O)CSc2nnc(C)c(=O)[nH]2)sc2c1CCCC2,-,68,-,-,27,-
NS(=O)(=O)c1ccc(NC(=O)COC(=O)C2CCCCC2)cc1,-,-,-,-,-,-
COc1ccc(Nc2nc3ccccc3nc2NS(=O)(=O)c2cccs2)cc1,-,-,-,-,27.1,-
Cc1ccc(C)c(Cn2nnc3c(=O)[nH]c(C(=O)NCC4CCCO4)nc32)c1 (stereo not drawn),-,67.0,-,-,-,-
SMILES,ARFGAP1 inh,PAFAH1B2 inh,PAFAH1B3 inh,ASAP1 inh,pPAFAH inh,PAFAH2 inh
CN(C)c1ccc(C=c2c3ccccc3n3c2c2ccccc2[n+]3C)cc1,95.0,-,-,59.4,.,-
O=C(O)CCc1ccc(-c2ccc(F)cc2)n1Cc1ccco1,-,28.9,-,-,-,-
O=C(CN1CCN(S(=O)(=O)c2ccc(Cl)cc2)CC1)Nc1ccc(F)cc1F,.,28,-,.,-,-
O=C(O)C1CCCN1C(=O)c1cccc(Cl)c1 (stereo not drawn),-,.,.,-,.,.
CC(C)(C)[C@H](NC(=O)c1ccc(N)c(Cl)c1)C(=O)N1CCC[C@H]1C(=O)N[C@H](C#N)CC(=O)O,-,.,.,-,.,.
CCN(CC(=O)NCc1cccs1)C(=O)CCCOc1ccc(C(C)(C)C)cc1,-,25,-,-,-,-
COc1ccc(C(=O)N(C)[C@H]2C[C@H]3c4[nH]c5c(-c6ccccc6)cccc5c4CCN3C(=O)[C@H]2[C@H](C)O)cc1,-,.,.,-,.,.
C[C@@H]1COC(=O)[C@H](Cc2ccc(F)cc2)CC/C=C/C[C@@H](CC(=O)N[C@H](CO)Cc2ccccc2)C(=O)N1,-,-,-,-,-,-
CCc1cc2c(nc1CC)CCCN2S(=O)(=O)c1ccccc1,-,.,.,-,.,.
Cc1ccc(C)c(-c2cc(C(=O)NNC(=S)NCC(C)C)c3ccccc3n2)c1,-,-,-,-,26.1,-
CC(=O)c1cc(O)c2ccccc2c1O,-,-,-,-,26.5,-
O=S(=O)(Nc1ccccc1)c1ccc(S(=O)(=O)N2CCCC2)cc1,-,-,-,-,26.8,-
O=C(O[C@@H]1OC2COC(=O)c3cc(O)c(O)c(O)c3-c3c(cc(O)c(O)c3O)C(=O)O[C@@H]([C@H]1O)[C@@H]2O)c1cc(O)c(O)c(O)c1,.,26.4,37.3,.,74.7,59.0
CCOC(=O)NC(=O)CSc1ccc(S(=O)(=O)N2CCCCC2)cn1,-,-,-,-,-,-
CC(C)N(C(=S)NCc1ccccc1)c1ccccc1,-,28.7,-,-,-,-
O=C(O)c1ccc(Cl)c(S(=O)(=O)N(Cc2ccccc2)c2ccccc2Cl)c1,-,28.3,-,-,-,-
CCC1(CC)NC(=O)N(CC(=O)Nc2sc3c(c2C(N)=O)CCC3)C1=O,-,-,-,-,28.0,-
O=C(O)c1ccc(/C=N/Nc2ccc(C(F)(F)F)cn2)cc1,-,-,-,-,.,-
O=C(NNC(=S)Nc1ccc(F)cc1)c1cccc([N+](=O)[O-])c1,-,-,-,-,-,-
CCc1nnc(NC(=O)CSc2nc3[nH]c(=O)cc(O)c3s2)s1,-,-,-,-,-,-
Cc1nnsc1C(=O)NC(C)C12CC3CC(CC(C3)C1)C2 (stereo not drawn),-,29,-,-,-,-
CCOc1ccc(NC(=O)c2cc3ccccc3cc2O)cc1,-,-,-,-,-,-
Cc1ccc(CN2CC=CS2(=O)=O)cc1,-,.,.,-,.,.
CC(C)NS(=O)(=O)c1ccc(OCC(=O)N2CCCC2)cc1,-,-,-,-,-,-

# Screening results as filed in PubChem.
